The source made the active and inactive calls.
Tests used:
Mus musculus [1] = test: Neurotoxicity in Swiss albino mouse at 300 mg/kg, ip after 0.5 hrs; assay type: toxicity, organism-based; parameters: dose 300 mg/kg, route intraperitoneal; conditions: in vivo
Procedure, shortened: (§1)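 Acute neurotoxicity by rotorod test in mice given 30, 100 and 300 mg/kg ip, assessed 0.5 and 4.0 h after dosing. Reported as the minimal dose producing the effect in half or more of the animals. Absence of activity is judged at the 300 mg/kg maximum.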

Rattus norvegicus [2] = test: Anticonvulsant activity against subcutaneous strychnine-induced seizures in Wistar rat at 300 mg/kg, ip after 4 hrs; assay type: functional, organism-based; parameters: dose 300 mg/kg
Procedure, shortened: (§2)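 Rats; subcutaneous strychnine-induced seizure model with compounds given intraperitoneally at 30, 100 and 300 mg/kg. Activity is checked at 0.5 h and 4.0 h and recorded as the minimal dose active in at least half of the animals. Absence of activity is judged at the 300 mg/kg maximum.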

Rattus norvegicus [3] = test: Anticonvulsant activity against subcutaneous strychnine-induced seizures in ip dosed Wistar rat assessed as minimum effective dose after 0.5 hrs; assay type: functional; conditions: read-out: MED
Procedure, shortened: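 Rats given 30, 100 or 300 mg/kg ip and challenged with subcutaneous strychnine. Protection was read at 0.5 and 4.0 h after dosing. The value is the minimal dose that gave activity in half or more of the animals; no activity at 300 mg/kg was the highest-dose cut-off.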

Mus musculus [4] = test: Anticonvulsant activity against subcutaneous pentylenetetrazole-induced seizures in Swiss albino mouse at 300 mg/kg, ip after 4 hrs; assay type: functional, organism-based; parameters: dose 300 mg/kg
Procedure, shortened: (§3)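 Mice; subcutaneous pentylenetetrazole seizure screen after ip dosing at 30, 100 and 300 mg/kg, read 0.5 and 4.0 h post-dose. Scored as the lowest dose protecting at least half of the animals. Absence of activity is judged at the 300 mg/kg maximum.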

Mus musculus [5] = test: Anticonvulsant activity against subcutaneous pentylenetetrazole-induced seizures in ip dosed Swiss albino mouse assessed as minimum effective dose after 0.5 hrs; assay type: functional; conditions: read-out: MED; procedure, shortened: as §3
Mus musculus [6] = test: Anticonvulsant activity against maximal electroshock-induced seizures in Swiss albino mouse at 300 mg/kg, ip after 4 hrs; assay type: functional, organism-based; parameters: dose 300 mg/kg
Procedure, shortened: (§4)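 Mice; compounds given ip at 30, 100 and 300 mg/kg and tested in the maximal electroshock seizure model at 0.5 and 4.0 h after dosing. Read-out is the minimal dose giving protection in half or more of the animals. Absence of activity is judged at the 300 mg/kg maximum.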

Mus musculus [7] = test: Anticonvulsant activity against maximal electroshock-induced seizures in ip dosed Swiss albino mouse assessed as minimum effective dose after 0.5 hrs; assay type: functional; conditions: read-out: MED; procedure, shortened: as §4
Mus musculus [8] = test: Neurotoxicity in Swiss albino mouse at 300 mg/kg, ip after 4 hrs; assay type: toxicity, organism-based; parameters: dose 300 mg/kg, route intraperitoneal; conditions: in vivo; procedure, shortened: as §1
Mus musculus [9] = test: Neurotoxicity in ip dosed Swiss albino mouse assessed as minimum dose required to cause toxicity after 4 hrs; assay type: organism-based; conditions: in vivo; procedure, shortened: as §1
Mus musculus [10] = test: Neurotoxicity in ip dosed Swiss albino mouse assessed as minimum dose required to cause toxicity after 0.5 hrs; assay type: organism-based; conditions: in vivo; procedure, shortened: as §1
Rattus norvegicus [11] = test: Anticonvulsant activity against subcutaneous strychnine-induced seizures in Wistar rat at 300 mg/kg, ip after 0.5 hrs; assay type: functional, organism-based; parameters: dose 300 mg/kg; procedure, shortened: as §2
Mus musculus [12] = test: Anticonvulsant activity against subcutaneous pentylenetetrazole-induced seizures in ip dosed Swiss albino mouse assessed as minimum effective dose after 4 hrs; assay type: functional; conditions: read-out: MED; procedure, shortened: as §3
Mus musculus [13] = test: Anticonvulsant activity against maximal electroshock-induced seizures in ip dosed Swiss albino mouse assessed as minimum effective dose after 4 hrs; assay type: functional; conditions: read-out: MED; procedure, shortened: as §4
Rattus norvegicus [14] = test: Anticonvulsant activity against subcutaneous strychnine-induced seizures in ip dosed Wistar rat assessed as minimum effective dose after 4 hrs; assay type: functional; conditions: read-out: MED; procedure, shortened: as §2
Rattus norvegicus [15] = test: Anticonvulsant activity against maximal electroshock-induced seizures in Wistar rat at 30 mg/kg, po after 0.25 hrs; assay type: functional, organism-based; parameters: dose 30 mg/kg
Procedure, shortened: (§5)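 Rats dosed orally at 30 mg/kg; maximal electroshock protection scored at 0.25, 0.5, 1, 2 and 4 h. Result is given as the number of protected rats out of four.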

Rattus norvegicus [16] = test: Anticonvulsant activity against maximal electroshock-induced seizures in Wistar rat at 30 mg/kg, po after 0.5 hrs; assay type: functional, organism-based; parameters: dose 30 mg/kg; procedure, shortened: as §5
Rattus norvegicus [17] = test: Anticonvulsant activity against maximal electroshock-induced seizures in Wistar rat at 30 mg/kg, po after 1 hr; assay type: functional, organism-based; parameters: dose 30 mg/kg; procedure, shortened: as §5
Rattus norvegicus [18] = test: Anticonvulsant activity against maximal electroshock-induced seizures in Wistar rat at 30 mg/kg, po after 2 hrs; assay type: functional, organism-based; parameters: dose 30 mg/kg; procedure, shortened: as §5
Rattus norvegicus [19] = test: Neurotoxicity in Wistar rat at 30 mg/kg, po after 0.25 hrs; assay type: toxicity, organism-based; parameters: dose 30 mg/kg, route oral; conditions: in vivo
Procedure, shortened: (§6)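 Oral dosing in rats at 30 mg/kg, neurotoxicity (rotorod) scored at 0.25, 0.5, 1, 2 and 4 h post-administration. Counts are out of four rats per time point.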

Rattus norvegicus [20] = test: Neurotoxicity in Wistar rat at 30 mg/kg, po after 0.5 hrs; assay type: toxicity, organism-based; parameters: dose 30 mg/kg, route oral; conditions: in vivo; procedure, shortened: as §6
Rattus norvegicus [21] = test: Neurotoxicity in Wistar rat at 30 mg/kg, po after 1 hr; assay type: toxicity, organism-based; parameters: dose 30 mg/kg, route oral; conditions: in vivo; procedure, shortened: as §6
Rattus norvegicus [22] = test: Neurotoxicity in Wistar rat at 30 mg/kg, po after 2 hrs; assay type: toxicity, organism-based; parameters: dose 30 mg/kg, route oral; conditions: in vivo; procedure, shortened: as §6
Rattus norvegicus [23] = test: Neurotoxicity in Wistar rat at 30 mg/kg, po after 4 hrs; assay type: toxicity, organism-based; parameters: dose 30 mg/kg, route oral; conditions: in vivo; procedure, shortened: as §6
Rattus norvegicus [24] = test: Increase in GABA level in Wistar rat midbrain assessed per mg of tissue at 100 mg/kg, ip after 2 hrs; assay type: functional; conditions: route intraperitoneal
Procedure, shortened: (§7)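 Rats given 100 mg/kg ip and killed by decapitation 2 h later. Midbrain, medulla oblongata and cerebellum are placed separately in ice-cold 80% ethanol and processed for GABA, expressed per 100 mg tissue. Reference drug clobazam is given at 30 mg/kg ip. Values are mean ± SEM of six rats.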

Rattus norvegicus [25] = test: Increase in GABA level in Wistar rat medulla oblangata assessed per mg of tissue at 100 mg/kg, ip after 2 hrs; assay type: functional, Medulla oblongata; conditions: route intraperitoneal; procedure, shortened: as §7
Rattus norvegicus [26] = test: Increase in GABA level in Wistar rat cerebellum assessed per mg of tissue at 100 mg/kg, ip after 2 hrs; assay type: functional; conditions: route intraperitoneal; procedure, shortened: as §7
Mus musculus [27] = test: Anticonvulsant activity against subcutaneous pentylenetetrazole-induced seizures in Swiss albino mouse at 300 mg/kg, ip after 0.5 hrs; assay type: functional, organism-based; parameters: dose 300 mg/kg; procedure, shortened: as §3
Rattus norvegicus [28] = test: Increase in GABA level in Wistar rat midbrain assessed per mg of tissue at 30 mg/kg, ip after 2 hrs; assay type: functional; conditions: route intraperitoneal
Rattus norvegicus [29] = test: Increase in GABA level in Wistar rat medulla oblangata assessed per mg of tissue at 30 mg/kg, ip after 2 hrs; assay type: functional, Medulla oblongata; conditions: route intraperitoneal
Procedure, shortened: (§8)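 Rats dosed ip, killed by decapitation 2 h after dosing. Midbrain, medulla oblongata and cerebellum were each placed separately in ice-cold 80% ethanol and processed for GABA by a previously reported method. GABA was expressed per 100 mg tissue. Values are the mean ± SEM of six rats, compared with an untreated control group.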

Rattus norvegicus [30] = test: Increase in GABA level in Wistar rat cerebellum assessed per mg of tissue at 30 mg/kg, ip after 2 hrs; assay type: functional; conditions: route intraperitoneal; procedure, shortened: as §8
Mus musculus [31] = test: Anticonvulsant activity against maximal electroshock-induced seizures in Swiss albino mouse at 300 mg/kg, ip after 0.5 hrs; assay type: functional, organism-based; parameters: dose 300 mg/kg; procedure, shortened: as §4

Structure (SMILES) | Activity (Mus musculus [1]) | MED (Rattus norvegicus [2]) | MED (Mus musculus [4]) | minimal effective dose (Mus musculus [5]) [mg/kg] | MED (Mus musculus [6]) | minimal effective dose (Mus musculus [7]) [mg/kg] | Activity (Mus musculus [8]) | Activity (Mus musculus [10]) [mg/kg] | MED (Rattus norvegicus [11]) | minimal effective dose (Mus musculus [12]) [mg/kg] | minimal effective dose (Mus musculus [13]) [mg/kg] | minimal effective dose (Rattus norvegicus [14]) [mg/kg] | Activity (Rattus norvegicus [15]) | Activity (Rattus norvegicus [19]) | Activity (Rattus norvegicus [20]) | Activity (Rattus norvegicus [21]) | Activity (Rattus norvegicus [24]) [µg] | Activity (Rattus norvegicus [25]) [µg] | Activity (Rattus norvegicus [26]) [µg] | MED (Mus musculus [27]) | further results
CCCC(CCC)C(=O)[O-].[Na+] [VALPROATE SODIUM] | Non-toxic | inactive | inactive | 300 | inactive | 300 | Non-toxic | – | – | – | – | – | – | – | – | – | – | – | – | – | minimal effective dose (Rattus norvegicus [3]): 300 mg/kg
NC(=O)N1c2ccccc2C=Cc2ccccc21 [CARBAMAZEPINE] | – | inactive | – | 100 | – | 30 | – | 100 | inactive | 300 | 100 | – | – | – | – | – | – | – | – | – | Activity (Mus musculus [9]): 300 mg/kg
O=C(N/N=C(/c1ccccc1)c1ccc([N+](=O)[O-])cc1)Nc1nnc(COc2ccc3ccccc3c2)o1 | Non-toxic | – | – | 100 | – | 100 | Non-toxic | – | inactive | 300 | 300 | 300 | inactive | Non-toxic | Non-toxic | Non-toxic | 67.72 | 46.62 | 29.75 | – | Activity (Rattus norvegicus [16]): inactive; Activity (Rattus norvegicus [17]): inactive; Activity (Rattus norvegicus [18]): inactive; Activity (Rattus norvegicus [22]): Non-toxic; Activity (Rattus norvegicus [23]): Non-toxic
O=C(N/N=C\c1ccc(O)cc1)Nc1nnc(COc2ccc3ccccc3c2)o1 | – | – | inactive | – | – | 100 | – | 100 | – | – | 300 | 300 | inactive | Non-toxic | Non-toxic | Non-toxic | 53.77 | 35.48 | 28.53 | inactive | Activity (Mus musculus [9]): 100 mg/kg; minimal effective dose (Rattus norvegicus [3]): 100 mg/kg; Activity (Rattus norvegicus [16]): inactive; Activity (Rattus norvegicus [18]): inactive; Activity (Rattus norvegicus [22]): Non-toxic
CN1C(=O)CC(=O)N(c2ccccc2)c2cc(Cl)ccc21 [CLOBAZAM] | – | – | – | – | – | – | – | – | – | – | – | – | – | – | – | – | – | – | – | – | Activity (Rattus norvegicus [28]): 69.51 µg; Activity (Rattus norvegicus [29]): 47.53 µg; Activity (Rattus norvegicus [30]): 35.44 µg
O=C1NC(=O)C(c2ccccc2)(c2ccccc2)N1 [PHENYTOIN] | – | – | inactive | – | – | 30 | – | 100 | inactive | – | 30 | 100 | – | – | – | – | – | – | – | inactive | Activity (Mus musculus [9]): 100 mg/kg
O=C(N/N=C(/c1ccccc1)c1ccc(O)cc1)Nc1nnc(COc2ccc3ccccc3c2)o1 | Non-toxic | – | – | – | – | 100 | Non-toxic | – | inactive | 300 | 300 | 300 | inactive | Non-toxic | Non-toxic | Non-toxic | 62.25 | 37.74 | 31.41 | inactive | Activity (Rattus norvegicus [16]): inactive; Activity (Rattus norvegicus [17]): inactive; Activity (Rattus norvegicus [22]): Non-toxic
C/C(=N/NC(=O)Nc1nnc(COc2ccc3ccccc3c2)o1)c1ccc([N+](=O)[O-])cc1 | Non-toxic | – | – | – | – | 100 | Non-toxic | – | inactive | 300 | 300 | 300 | inactive | Non-toxic | Non-toxic | Non-toxic | 45.5 | 40.42 | 27.56 | inactive | Activity (Rattus norvegicus [17]): inactive; Activity (Rattus norvegicus [18]): inactive; Activity (Rattus norvegicus [23]): Non-toxic
COc1cc(/C=N\NC(=O)Nc2nnc(COc3ccc4ccccc4c3)o2)ccc1O | – | – | inactive | – | inactive | – | Non-toxic | 300 | inactive | – | – | 300 | – | – | – | – | – | – | – | inactive | MED (Mus musculus [31]): inactive
CCC1(C)CC(=O)NC1=O (stereo not given) [ETHOSUXIMIDE] | Non-toxic | inactive | – | 100 | inactive | – | Non-toxic | – | – | 300 | – | – | – | – | – | – | – | – | – | – | minimal effective dose (Rattus norvegicus [3]): 300 mg/kg; MED (Mus musculus [31]): inactive
C/C(=N/NC(=O)Nc1nnc(COc2ccc3ccccc3c2)o1)c1ccc(C)cc1 | – | inactive | inactive | 300 | inactive | – | Non-toxic | 300 | inactive | – | – | – | – | – | – | – | – | – | – | – | MED (Mus musculus [31]): inactive

Reference: ChEMBL document CHEMBL1177802, “Novel semicarbazones based 2,5-disubstituted-1,3,4-oxadiazoles: one more step towards establishing four binding site pharmacophoric model hypothesis for anticonvulsant activity” (Bioorg Med Chem Lett, 2010)
